15 molecules from ChEMBL document CHEMBL1121923, “N2- and C-7 substituted actinomycin D analogues: synthesis, DNA-binding affinity, and biochemical and biological properties. Structure-activity relationship” (J Med Chem, 1981) can be followed below.

Converted amounts (≈) assume the structure as drawn.

In one data set the test system is CCRF-CEM. Briefly: In vitro antitumor activity against human lymphoblastic leukemia cells. It counts as functional. Conditions: read-out: ID50 (the source's name). In short, it runs like this:
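Human lymphoblastic leukemia CCRF-CEM cells grown in suspension culture; growth inhibition in vitro; ID50 (ng/mL) reported as the 50% inhibitory dose.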

For data set [1], the system named is P388. In words: Percent of increased life span of P388 cells implanted CDF1 male mice. Format: functional, Mus musculus. In outline: (§1)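 CDF1 male mice, groups of seven, given 10^6 P388 cells ip on day 0; drug ip in 5% DMSO–saline on days 1, 5 and 9; controls received vehicle; range of doses tested, optimal nontoxic dose listed; median survival time; %ILS = (treated − control)/control × 100; average of two or more experiments.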

The subject of data set [2] is P388. In words: Median survival time of the P388 cells implanted CDF1 male mice in vivo. Format: functional, Mus musculus. In short, it runs like this:
as §1

Data set [3] has as its system P388. Briefly: Optimal dose for antitumor activity was measured in P388 cells of CDF1 male mice in vivo. Format: functional, Mus musculus. In short, it runs like this: as §1
Data set [4] has as its system P388. Briefly: Concentration required for 50% inhibition of incorporation of labeled uridine by P388 cells for the synthesis of RNA (in vitro). Conditions: Mus musculus, read-out: ED50 (the source's name). Format: functional.
Data set [5] concerns P388. Briefly: Concentration required for 50% inhibition of incorporation of labeled thymidine by p388 cells for synthesis of DNA (in vitro). Format: functional. Conditions: Mus musculus, read-out: ED50 (the source's name).
The next data set is filed under the species Bos taurus. Briefly: Thermal denaturation (deltaTm) of compound against calf thymus DNA was measured. Conditions: cattle, in vitro. It counts as ADME. In outline:
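Calf thymus DNA (MW 100 000–500 000) in 0.01 M phosphate, 5 × 10^-3 M EDTA, pH 7.0; drug 7 × 10^-4 M, DNA nucleotide 7 × 10^-3 M; 259 nm absorbance read at 0.25–1.0 °C steps; Tm taken at 50% hyperchromicity; ΔTm = complex Tm minus DNA Tm.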

Usually ILS stands for the gain in survival time of treated over control animals, in per cent. A high value points to much gain in survival. With `Cc1c2oc3c(C)c(OCc4ccc([N+](=O)[O-])cc4)cc(C(=O)N[C@@H]4C(=O)N[C@H](C(C)C)C(=O)N5CCC[C@H]5C(=O)N(C)CC(=O)N(C)[C@@H](C(C)C)C(=O)O[C@@H]4C)c3nc-2c(C(=O)N[C@@H]2C(=O)N[C@H](C(C)C)C(=O)N3CCC[C@H]3C(=O)N(C)CC(=O)N(C)[C@@H](C(C)C)C(=O)O[C@@H]2C)c(N)c1=O`, the IC50 in the data set with CCRF-CEM was 0.5 µg/mL (≈ 0.355 µM). Besides, the increase in lifespan (ILS) in the data set on P388 [1] was 33%. For the same molecule, the MST in the data set with P388 [2] was 14 days. The same molecule came in with an Optimal dose with P388 [3] of 600 µg/kg.

As to `Cc1c2oc3c(C)c(OCc4ccc(Cl)c(Cl)c4)cc(C(=O)N[C@@H]4C(=O)N[C@H](C(C)C)C(=O)N5CCC[C@H]5C(=O)N(C)CC(=O)N(C)[C@@H](C(C)C)C(=O)O[C@@H]4C)c3nc-2c(C(=O)N[C@@H]2C(=O)N[C@H](C(C)C)C(=O)N3CCC[C@H]3C(=O)N(C)CC(=O)N(C)[C@@H](C(C)C)C(=O)O[C@@H]2C)c(N)c1=O`, in the data set on P388 [1], the increase in life span (ILS) was 81%. Further, the MST with P388 [2] amounted to 19 days. The molecule also returned an Optimal dose in the data set on P388 [3] of 500 µg/kg.

For `CCCCNc1c(C(=O)N[C@@H]2C(=O)N[C@H](C(C)C)C(=O)N3CCC[C@H]3C(=O)N(C)CC(=O)N(C)[C@@H](C(C)C)C(=O)O[C@@H]2C)c2nc3c(C(=O)N[C@@H]4C(=O)N[C@H](C(C)C)C(=O)N5CCC[C@H]5C(=O)N(C)CC(=O)N(C)[C@@H](C(C)C)C(=O)O[C@@H]4C)ccc(C)c3oc-2c(C)c1=O`, the IC50 in the data set with CCRF-CEM worked out at 0.95 µg/mL (≈ 0.724 µM). In the data set with P388 [1], this molecule had an ILS of 36%. The molecule also showed an MST with P388 [2] of 15 days. Moreover, in the data set with P388 [3], the Optimal dose stood at 900 µg/kg.

In the case of `Cc1c2oc3c(C)c(O)c(N)c(C(=O)N[C@@H]4C(=O)N[C@H](C(C)C)C(=O)N5CCC[C@H]5C(=O)N(C)CC(=O)N(C)[C@@H](C(C)C)C(=O)O[C@@H]4C)c3nc-2c(C(=O)N[C@@H]2C(=O)N[C@H](C(C)C)C(=O)N3CCC[C@H]3C(=O)N(C)CC(=O)N(C)[C@@H](C(C)C)C(=O)O[C@@H]2C)c/c1=N/Cc1cccc(Oc2ccccc2)c1`, the EC50 came out at 700 nM in the data set with P388 [4] and 1500 nM with P388 [5].

Take `Cc1c2oc3c(C)c(O)c(N)c(C(=O)N[C@@H]4C(=O)N[C@H](C(C)C)C(=O)N5CCC[C@H]5C(=O)N(C)CC(=O)N(C)[C@@H](C(C)C)C(=O)O[C@@H]4C)c3nc-2c(C(=O)N[C@@H]2C(=O)N[C@H](C(C)C)C(=O)N3CCC[C@H]3C(=O)N(C)CC(=O)N(C)[C@@H](C(C)C)C(=O)O[C@@H]2C)c/c1=N/Cc1ccco1`: the EC50 stood at 810 nM with P388 [4] and 2450 nM in the data set on P388 [5].

In the case of `Cc1c2oc3c(C)c(O)c(N)c(C(=O)N[C@@H]4C(=O)N[C@H](C(C)C)C(=O)N5CCC[C@H]5C(=O)N(C)CC(=O)N(C)[C@@H](C(C)C)C(=O)O[C@@H]4C)c3nc-2c(C(=O)N[C@@H]2C(=O)N[C@H](C(C)C)C(=O)N3CCC[C@H]3C(=O)N(C)CC(=O)N(C)[C@@H](C(C)C)C(=O)O[C@@H]2C)c/c1=N/Cc1ccc[nH]1`, the EC50 was 184 nM in the data set on P388 [4] and 370 nM in the data set with P388 [5].

On to `Cc1c2oc3c(C)c(OC(=O)c4ccccc4)cc(C(=O)N[C@@H]4C(=O)N[C@H](C(C)C)C(=O)N5CCC[C@H]5C(=O)N(C)CC(=O)N(C)[C@@H](C(C)C)C(=O)O[C@@H]4C)c3nc-2c(C(=O)N[C@@H]2C(=O)N[C@H](C(C)C)C(=O)N3CCC[C@H]3C(=O)N(C)CC(=O)N(C)[C@@H](C(C)C)C(=O)O[C@@H]2C)c(N)c1=O`, for which the IC50 in the data set on CCRF-CEM was 2.5 µg/mL (≈ 1.82 µM). The increase in lifespan (ILS) in the data set on P388 [1] amounted to 91%. The molecule further showed an MST with P388 [2] of 20 days. For the same molecule, in the data set on P388 [3], the Optimal dose was 750 µg/kg.

On to `Cc1c2oc3c(C)c(OCc4ccc(Cl)cc4)cc(C(=O)N[C@@H]4C(=O)N[C@H](C(C)C)C(=O)N5CCC[C@H]5C(=O)N(C)CC(=O)N(C)[C@@H](C(C)C)C(=O)O[C@@H]4C)c3nc-2c(C(=O)N[C@@H]2C(=O)N[C@H](C(C)C)C(=O)N3CCC[C@H]3C(=O)N(C)CC(=O)N(C)[C@@H](C(C)C)C(=O)O[C@@H]2C)c(N)c1=O`, for which the IC50 in the data set with CCRF-CEM was determined as 0.5 µg/mL (≈ 0.358 µM). In the data set with P388 [1], the ILS was found to be 52%. In addition, the MST in the data set with P388 [2] was determined as 16 days. In addition, in the data set on P388 [3], the Optimal dose was 450 µg/kg.

`Cc1c2oc3c(C)c(OC(=O)c4ccc5ccccc5c4)cc(C(=O)N[C@@H]4C(=O)N[C@H](C(C)C)C(=O)N5CCC[C@H]5C(=O)N(C)CC(=O)N(C)[C@@H](C(C)C)C(=O)O[C@@H]4C)c3nc-2c(C(=O)N[C@@H]2C(=O)N[C@H](C(C)C)C(=O)N3CCC[C@H]3C(=O)N(C)CC(=O)N(C)[C@@H](C(C)C)C(=O)O[C@@H]2C)c(N)c1=O`: in the data set on P388 [1], the increase in life span (ILS) is 71%. The same molecule showed an MST in the data set on P388 [2] of 18 days. The molecule further came in with an Optimal dose with P388 [3] of 900 µg/kg.

As to `Cc1c2oc3c(C)c(O)c(N)c(C(=O)N[C@@H]4C(=O)N[C@H](C(C)C)C(=O)N5CCC[C@H]5C(=O)N(C)CC(=O)N(C)[C@@H](C(C)C)C(=O)O[C@@H]4C)c3nc-2c(C(=O)N[C@@H]2C(=O)N[C@H](C(C)C)C(=O)N3CCC[C@H]3C(=O)N(C)CC(=O)N(C)[C@@H](C(C)C)C(=O)O[C@@H]2C)cc1=N`, the EC50 in the data set with P388 [4] came out at 82 nM; with P388 [5], 1230 nM.

As for `CCCCOc1cc(C(=O)N[C@@H]2C(=O)N[C@H](C(C)C)C(=O)N3CCC[C@H]3C(=O)N(C)CC(=O)N(C)[C@@H](C(C)C)C(=O)O[C@@H]2C)c2nc3c(C(=O)N[C@@H]4C(=O)N[C@H](C(C)C)C(=O)N5CCC[C@H]5C(=O)N(C)CC(=O)N(C)[C@@H](C(C)C)C(=O)O[C@@H]4C)c(N)c(=O)c(C)c-3oc2c1C`, the EC50 came to 770 nM in the data set with P388 [4] and 11300 nM in the data set with P388 [5]. Moreover, in the data set with P388 [1], the ILS was determined as 33%. This molecule had an MST in the data set with P388 [2] of 14 days. Also, the Optimal dose with P388 [3] amounted to 750 µg/kg.

`Cc1c2oc3c(C)ccc(C(=O)N[C@@H]4C(=O)N[C@H](C(C)C)C(=O)N5CCC[C@H]5C(=O)N(C)CC(=O)N(C)[C@@H](C(C)C)C(=O)O[C@@H]4C)c3nc-2c(C(=O)N[C@@H]2C(=O)N[C@H](C(C)C)C(=O)N3CCC[C@H]3C(=O)N(C)CC(=O)N(C)[C@@H](C(C)C)C(=O)O[C@@H]2C)c(NCCCCCCCCN)c1=O`: in the data set with CCRF-CEM, the IC50 was 0.31 µg/mL (≈ 0.224 µM). This molecule also had an increase in lifespan (ILS) in the data set with P388 [1] of 27%. The molecule also returned an MST in the data set on P388 [2] of 14 days. Further, the Optimal dose in the data set on P388 [3] amounted to 1800 µg/kg.

On to `Cc1c2oc3c(C)c(O)c(N)c(C(=O)N[C@@H]4C(=O)N[C@H](C(C)C)C(=O)N5CCC[C@H]5C(=O)N(C)CC(=O)N(C)[C@@H](C(C)C)C(=O)O[C@@H]4C)c3nc-2c(C(=O)N[C@@H]2C(=O)N[C@H](C(C)C)C(=O)N3CCC[C@H]3C(=O)N(C)CC(=O)N(C)[C@@H](C(C)C)C(=O)O[C@@H]2C)c/c1=N/Cc1ccccc1`, for which the EC50 with P388 [4] turned out to be 1400 nM; in the data set on P388 [5] it was 2700 nM.

`COc1cc(C(=O)N[C@@H]2C(=O)N[C@H](C(C)C)C(=O)N3CCC[C@H]3C(=O)N(C)CC(=O)N(C)[C@@H](C(C)C)C(=O)O[C@@H]2C)c2nc3c(C(=O)N[C@@H]4C(=O)N[C@H](C(C)C)C(=O)N5CCC[C@H]5C(=O)N(C)CC(=O)N(C)[C@@H](C(C)C)C(=O)O[C@@H]4C)c(N)c(=O)c(C)c-3oc2c1C`: the “Delta Tm” value in the data set filed under Bos taurus is reported as 5.5.

For `CCCCCCCCCCCNc1c(C(=O)N[C@@H]2C(=O)N[C@H](C(C)C)C(=O)N3CCC[C@H]3C(=O)N(C)CC(=O)N(C)[C@@H](C(C)C)C(=O)O[C@@H]2C)c2nc3c(C(=O)N[C@@H]4C(=O)N[C@H](C(C)C)C(=O)N5CCC[C@H]5C(=O)N(C)CC(=O)N(C)[C@@H](C(C)C)C(=O)O[C@@H]4C)ccc(C)c3oc-2c(C)c1=O`, in the data set filed under Bos taurus, the “Delta Tm” value came to 0.
